# How the values were obtained:
# [1] = Apparent lipophilicity (log kw) at pH 7.5; format: physicochemical; settings: buffer
# Method in brief: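 Measured at pH 7.5 by RP-HPLC. Capacity factors were extrapolated to 0% methanol, and the resulting log kw was taken as apparent lipophilicity. Values that could not be measured were estimated from derived fragmental values.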
# [2] = target: D(2) dopamine receptor (Rattus norvegicus) (UniProt P61169); assay: Eudisimic index was determined for the compound against Dopamine receptor D2
# Sequence of D(2) dopamine receptor (Rattus norvegicus) (P61169 whole entry): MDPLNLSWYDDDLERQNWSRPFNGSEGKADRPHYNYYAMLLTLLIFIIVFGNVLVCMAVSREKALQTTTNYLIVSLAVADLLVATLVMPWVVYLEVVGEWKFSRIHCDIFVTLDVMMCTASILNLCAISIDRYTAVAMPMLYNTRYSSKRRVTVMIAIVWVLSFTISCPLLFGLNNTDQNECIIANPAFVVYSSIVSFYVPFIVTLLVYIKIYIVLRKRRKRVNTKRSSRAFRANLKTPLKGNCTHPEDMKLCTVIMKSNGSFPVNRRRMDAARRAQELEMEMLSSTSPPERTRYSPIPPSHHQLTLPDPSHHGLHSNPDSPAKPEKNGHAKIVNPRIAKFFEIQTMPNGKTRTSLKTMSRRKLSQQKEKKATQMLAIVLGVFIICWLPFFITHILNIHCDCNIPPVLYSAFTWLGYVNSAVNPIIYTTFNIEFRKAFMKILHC
# Method in brief: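 Eudismic index is the log of the eutomer/distomer affinity ratio, calculated as pIC50(eutomer) − pIC50(distomer) for each enantiomer pair. The pIC50 values come from displacement of specific [3H]spiperone binding at the dopamine D2 receptor.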
# [3] = target: Sigma non-opioid intracellular receptor 1 (Rattus norvegicus) (UniProt Q9R0C9); assay: Eudisimic index was determined for the compound against sigma receptor
# Sequence of Sigma non-opioid intracellular receptor 1 (Rattus norvegicus) (Q9R0C9 whole entry): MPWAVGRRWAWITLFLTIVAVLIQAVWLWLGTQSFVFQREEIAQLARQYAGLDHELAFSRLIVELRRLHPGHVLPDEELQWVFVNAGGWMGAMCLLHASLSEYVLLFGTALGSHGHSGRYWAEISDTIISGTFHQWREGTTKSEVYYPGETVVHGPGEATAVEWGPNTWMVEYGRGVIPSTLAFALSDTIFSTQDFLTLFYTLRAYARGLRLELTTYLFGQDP
# Method in brief: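 Eudismic index is the log of the eutomer/distomer affinity ratio, calculated as pIC50(eutomer) − pIC50(distomer) for each enantiomer pair, using σ-receptor binding pIC50 values.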
# [4] = Selectivity pIC50 (sigma)-pIC50(D2)
# [5] = target: D(2) dopamine receptor (Rattus norvegicus) (UniProt P61169)
# D(2) dopamine receptor = D(2) dopamine receptor (Rattus norvegicus, UniProt P61169); assay: Binding affinity for dopamine receptor D2 was evaluated by the ability to displace [3H]spiperone
# Sequence of D(2) dopamine receptor (P61169 whole entry): as the sequence (P61169 whole entry) above
# [6] = target: Sigma non-opioid intracellular receptor 1 (Rattus norvegicus, UniProt Q9R0C9); assay: Binding affinity against sigma receptor
# Sequence of Sigma non-opioid intracellular receptor 1 (Q9R0C9 whole entry): as the sequence (Q9R0C9 whole entry) above
Structure (SMILES),Log kw [1],EI [2],EI [3],Selectivity [4],other results
CCN1CCC[C@@H](c2cccc(O)c2)C1,0.84,–,–,–,–
Oc1cccc([C@H]2CCCN(CCc3ccccc3)C2)c1,2.27,1.45,0.3,–,–
Oc1cccc([C@H]2CCCNC2)c1,0.41,0.6,0.53,-1.02,–
CC(C)N1CCC[C@H](c2cccc(O)c2)C1,0.84,1.53,–,–,EI [5]: 0.07
Oc1cccc([C@@H]2CCCNC2)c1,0.41,–,–,-0.95,–
CN1CCC[C@H](c2cccc(O)c2)C1,0.96,0.32,0.71,–,–
CN1CCC[C@@H](c2cccc(O)c2)C1,0.94,–,–,0.01,IC50 (D(2) dopamine receptor): 1950 nM; IC50 [6]: 1910 nM
CCCCN1CCC[C@H](c2cccc(O)c2)C1,1.41,0.99,0.54,–,–
CCCN1CCC[C@H](c2cccc(O)c2)C1,1.05,0.61,0.71,–,–
CC(C)N1CCC[C@@H](c2cccc(O)c2)C1,0.84,–,–,0.23,–
CCCCN1CCC[C@@H](c2cccc(O)c2)C1,1.41,–,–,0.95,–
CCN1CCC[C@H](c2cccc(O)c2)C1,0.84,–,–,–,–
Oc1cccc([C@@H]2CCCN(CCc3ccccc3)C2)c1,2.27,–,–,0.44,–
CCCN1CCC[C@@H](c2cccc(O)c2)C1 [PRECLAMOL],1.05,–,–,–,–
